From ChEMBL document CHEMBL3526026, “Function of the blood-brain barrier and restriction of drug delivery to invasive glioma cells: findings in an orthotopic rat xenograft model of glioma” (Drug Metab Dispos, 2013)

Legend:
[1] = Drug uptake in tumor rim of Rowett rat orthotopically xenografted with human U87 cells at 20 mg/kg/day for 3 days by LC-MS/MS analysis in presence of elacridar; type: ADME, organism-based, U-87MG ATCC; details: in vivo, 72 h
Outline: (§1)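 U87-EGFR orthotopic rat xenografts (3 weeks' tumor growth) received oral erlotinib in 0.5% methylcellulose daily for 3 days. Elacridar 10 mg/kg was given intravenously via the jugular vein 30 minutes before each erlotinib dose. Sacrifice was 30 minutes after the last dose, followed by saline perfusion. Tumor core, rim and contralateral brain were dissected and analyzed by LC-MS/MS; n = 4 per group, mean ± S.D.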

[2] = Drug uptake at steady state in BCRP1 knock-out FVB mouse brain at 0.6 mg/h/kg, ip administered as infusion after 48 hrs by LC-MS/MS analysis; type: ADME, organism-based; details: read-out: Drug uptake
Outline: (§2)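 Male FVB mice, 8–10 weeks old, n = 4 per genotype. Continuous intraperitoneal infusion for 48 hours to steady state. Plasma obtained by centrifuging blood. Brain homogenized in 3 volumes of ice-cold 5% BSA in PBS. Erlotinib measured by LC-MS/MS with tyrphostin AG1478 internal standard. Brain values corrected for residual vascular blood, taking plasma space as 1.4% of brain. Mean ± S.D.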

[3] = Drug uptake at steady state in wild-type FVB mouse brain at 0.6 mg/h/kg, ip administered as infusion after 48 hrs by LC-MS/MS analysis; type: ADME, organism-based; details: read-out: Drug uptake; outline: as §2
[4] = Drug uptake in tumor core of Rowett rat orthotopically xenografted with human U87 cells at 20 mg/kg/day, po for 5 days by LC-MS/MS analysis; type: ADME, organism-based, U-87MG ATCC; parameters: route oral; details: read-out: Drug uptake
Outline: (§3)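 Rats received intracerebral U87 cells overexpressing wild-type EGFR (2.5 × 10^5 cells, right frontal, stereotaxic); tumors grew for 3 weeks. Erlotinib in 0.5% methylcellulose was given by oral gavage daily for 5 days. Sacrifice was 30 minutes after the last dose, with saline cardiac perfusion in the perfused group. Tissue was visually split into tumor core, adjacent rim and contralateral hemisphere. LC-MS/MS; n = 6.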

[5] = Plasma concentration at steady state in BCRP1 knock-out FVB mouse at 0.6 mg/h/kg, ip administered as infusion after 48 hrs by LC-MS/MS analysis; type: ADME, organism-based; details: read-out: Cpss; outline: as §2
[6] = Ratio of drug level in brain contralateral hemisphere to plasma in Rowett rat orthotopically xenografted with human U87 cells at 20 mg/kg/day, po for 5 days by LC-MS/MS analysis; type: ADME, organism-based, U-87MG ATCC; parameters: route oral; details: read-out: BPR
Outline: (§4)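 U87 cells (wild-type EGFR-transfected) inoculated into right frontal brain of anesthetized rats, 2.5 × 10^5 cells; tumor grown 3 weeks. Erlotinib 20 mg/kg/day in 0.5% methylcellulose by oral gavage for 5 days; sacrifice 30 min after last dose, with or without cardiac saline perfusion; tissue visually dissected into tumor core, rim, contralateral hemisphere; LC-MS/MS; n = 6 per group.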

[7] = Ratio of steady state drug level in brain to plasma in MDR1A/B FVB mouse at 0.6 mg/h/kg, ip administered as infusion after 48 hrs by LC-MS/MS analysis; type: ADME, organism-based; details: read-out: BPR
Outline: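 Male FVB Mdr1a/b−/− mice, 8–10 weeks, n = 4. Erlotinib given by constant i.p. infusion at 0.6 mg/h/kg for 48 h to steady state. Brain and plasma by LC-MS/MS after homogenizing brain in 3 volumes 5% BSA/PBS; brain values corrected for residual vascular blood (plasma space 1.4% of brain). Mean ± S.D.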

[8] = Ratio of steady state drug level in brain to plasma in BCRP1 FVB mouse at 0.6 mg/h/kg, ip administered as infusion after 48 hrs by LC-MS/MS analysis; type: ADME, organism-based; details: read-out: BPR; outline: as §2
[9] = Drug uptake in tumor rim of Rowett rat orthotopically xenografted with human U87 cells at 20 mg/kg/day, po for 5 days by LC-MS/MS analysis; type: ADME, organism-based, U-87MG ATCC; parameters: route oral; details: read-out: Drug uptake; outline: as §3
[10] = Ratio of drug level in tumor rim to plasma in Rowett rat orthotopically xenografted with human U87 cells at 20 mg/kg/day, po for 5 days by LC-MS/MS analysis; type: ADME, organism-based, U-87MG ATCC; parameters: route oral; outline: as §3
[11] = Drug uptake in tumor core of Rowett rat orthotopically xenografted with human U87 cells at 20 mg/kg/day for 3 days by LC-MS/MS analysis in presence of elacridar; type: ADME, organism-based, U-87MG ATCC; details: in vivo, 72 h; outline: as §1
[12] = Drug uptake in brain of Rowett rat orthotopically xenografted with human U87 cells at 20 mg/kg/day, po for 5 days by LC-MS/MS analysis; type: ADME, organism-based, U-87MG ATCC; parameters: route oral; details: read-out: Drug uptake; outline: as §3
Brain [13] = assay: Drug uptake in brain of Rowett rat orthotopically xenografted with human U87 cells at 20 mg/kg/day for 3 days by LC-MS/MS analysis in presence of elacridar; type: ADME, organism-based, U-87MG ATCC; details: in vivo, 72 h; outline: as §1
[14] = Plasma concentration at steady state in MDR1A/B/BCRP1 knock-out FVB mouse at 0.6 mg/h/kg, ip administered as infusion after 48 hrs by LC-MS/MS analysis; type: ADME, organism-based; details: read-out: Cpss; outline: as §2
[15] = Ratio of drug level in tumor rim to plasma in Rowett rat orthotopically xenografted with human U87 cells at 20 mg/kg/day for 3 days by LC-MS/MS analysis in presence of elacridar; type: ADME, organism-based, U-87MG ATCC; details: with elacridar (dose not stated)
Outline: (§5)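 U87 cells (wild-type EGFR-transfected) inoculated into right frontal brain of anesthetized rats, 2.5 × 10^5 cells; tumor grown 3 weeks. Erlotinib 20 mg/kg/day in 0.5% methylcellulose by gavage for 3 days; elacridar 10 mg/kg i.v. into jugular vein 30 min before each dose. Sacrifice 30 min after last dose, saline perfusion, brain dissected into tumor core, rim, contralateral hemisphere; plasma and homogenate by LC-MS/MS; n = 4 per group.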

Brain [16] = assay: Drug uptake in brain of Rowett rat orthotopically xenografted with human U87 cells at 20 mg/kg/day for 3 days by LC-MS/MS analysis in presence of elacridar relative to elacridar non-treated control; type: ADME, organism-based, U-87MG ATCC; details: in vivo, 72 h; outline: as §5
[17] = Half life in mouse; type: ADME, organism-based; details: in vivo
[18] = Ratio of steady state drug level in brain to plasma in MDR1A/B/BCRP1 FVB mouse at 0.6 mg/h/kg, ip administered as infusion after 48 hrs by LC-MS/MS analysis; type: ADME, organism-based; details: read-out: BPR; outline: as §2
[19] = Drug uptake at steady state in MDR1A/B/BCRP1 knock-out FVB mouse brain at 0.6 mg/h/kg, ip administered as infusion after 48 hrs by LC-MS/MS analysis; type: ADME, organism-based; details: read-out: Drug uptake; outline: as §2
[20] = Drug uptake at steady state in MDR1A/B knock-out FVB mouse brain at 0.6 mg/h/kg, ip administered as infusion after 48 hrs by LC-MS/MS analysis; type: ADME, organism-based; details: read-out: Drug uptake; outline: as §2
[21] = Ratio of drug level in tumor core to plasma in Rowett rat orthotopically xenografted with human U87 cells at 20 mg/kg/day for 3 days by LC-MS/MS analysis in presence of elacridar; type: ADME, organism-based, U-87MG ATCC; details: with elacridar (dose not stated); outline: as §5
[22] = Drug uptake in tumor core of Rowett rat orthotopically xenografted with human U87 cells at 20 mg/kg/day for 3 days by LC-MS/MS analysis in presence of elacridar relative to elacridar non-treated control; type: ADME, organism-based, U-87MG ATCC; details: in vivo, 72 h; outline: as §5
Nucleic Acid [23] = assay: Ratio of drug level in tumor core to tumor rim in Rowett rat orthotopically xenografted with human U87 cells at 20 mg/kg/day, po for 5 days by LC-MS/MS analysis; type: ADME, organism-based, U-87MG ATCC; parameters: route oral; details: in vivo, 120 h; outline: as §4
[24] = Drug uptake in tumor rim of Rowett rat orthotopically xenografted with human U87 cells at 20 mg/kg/day for 3 days by LC-MS/MS analysis in presence of elacridar relative to elacridar non-treated control; type: ADME, organism-based, U-87MG ATCC; details: in vivo, 72 h; outline: as §5
Nucleic Acid [25] = assay: Ratio of drug level in tumor core to brain contralateral hemisphere in Rowett rat orthotopically xenografted with human U87 cells at 20 mg/kg/day, po for 5 days by LC-MS/MS analysis; type: ADME, organism-based, U-87MG ATCC; parameters: route oral; details: in vivo, 120 h; outline: as §4
[26] = Ratio of steady state drug level in brain to plasma in wild-type FVB mouse at 0.6 mg/h/kg, ip administered as infusion after 48 hrs by LC-MS/MS analysis; type: ADME, organism-based; details: read-out: BPR; outline: as §2
[27] = Ratio of drug level in tumor core to plasma in Rowett rat orthotopically xenografted with human U87 cells at 20 mg/kg/day, po for 5 days by LC-MS/MS analysis; type: ADME, organism-based, U-87MG ATCC; parameters: route oral; outline: as §3
[28] = Ratio of drug level in brain contralateral hemisphere to plasma in Rowett rat orthotopically xenografted with human U87 cells at 20 mg/kg/day for 3 days by LC-MS/MS analysis in presence of elacridar; type: ADME, organism-based, U-87MG ATCC; details: with elacridar (dose not stated), read-out: BPR; outline: as §5
[29] = Plasma concentration at steady state in MDR1A/B knock-out FVB mouse at 0.6 mg/h/kg, ip administered as infusion after 48 hrs by LC-MS/MS analysis; type: ADME, organism-based; details: read-out: Cpss; outline: as §2
[30] = Plasma concentration at steady state in wild-type FVB mouse at 0.6 mg/h/kg, ip administered as infusion after 48 hrs by LC-MS/MS analysis; type: ADME, organism-based; details: read-out: Cpss; outline: as §2

C#Cc1cccc(Nc2ncnc3cc(OCCOC)c(OCCOC)cc23)c1.Cl [ERLOTINIB HYDROCHLORIDE]
Drug uptake [1]: Active
concentration at 48 h [2]: 4.9 ng/g
concentration at 48 h [3]: 4.3 ng/g
concentration at 120 h [4]: 1830 ng/g
concentration at 48 h [5]: 71 ng/mL
Kp at 120 h [6]: 0.09
Kp at 48 h [7]: 0.09
Kp at 48 h [8]: 0.07
concentration at 120 h [9]: 390 ng/g
Kp at 120 h [10]: 0.1
Drug uptake [11]: Active
concentration at 120 h [12]: 370 ng/g
Drug uptake (Brain [13]): Active
concentration at 48 h [14]: 99 ng/mL
Kp at 72 h [15]: 1
fold change (FC) (Brain [16]): 12
half-life [17]: 1 h
Kp at 48 h [18]: 0.62
concentration at 48 h [19]: 34 ng/g
concentration at 48 h [20]: 12 ng/g
Kp at 72 h [21]: 1
fold change (FC) [22]: 4
Ratio (Nucleic Acid [23]): 4.7
fold change (FC) [24]: 12
Ratio (Nucleic Acid [25]): 5
Kp at 48 h [26]: 0.02
Kp at 120 h [27]: 0.51
Kp at 72 h [28]: 1
concentration at 48 h [29]: 81 ng/mL
concentration at 48 h [30]: 72 ng/mL
